In ChEMBL document CHEMBL3875168, “Synthesis and apoptosis inducing studies of triazole linked 3-benzylidene isatin derivatives” (Eur J Med Chem, 2016):
Calls of active or inactive are those of the source. No cut-off for these calls is given here.

How the values were obtained:
DU-145 [1] = test: Induction of apoptosis in human DU145 cells assessed as increase in intracellular reactive oxygen species after 6 hrs by DCFDA dye based spectrofluorometer; type: functional, cell-based
DU-145 [2] = test: Induction of apoptosis in human DU145 cells assessed as necrotic cells at 1.25 uM after 24 hrs by Annexin V-FITC/propidium iodide staining based flow cytometry (reference value: 2.14%); type: functional
DU-145 [3] = test: Induction of apoptosis in human DU145 cells assessed as viable cells at 2.5 uM after 24 hrs by Annexin V-FITC/propidium iodide staining based flow cytometry (reference value: 90.32%); type: functional; details: DU-145, 24 h, read-out: Activity
[4] = Cell cycle arrest in human DU145 cells assessed as accumulation at G0/G1 phase at 2.5 uM after 24 hrs by propidium iodide staining-based flow cytometry (reference value: 62.81%); type: functional; details: DU-145
In short: (§1)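 Compound given to DU145 at 2.5 and 5.0 μM for 24 h alongside untreated cells. Cells harvested, PBS-washed, fixed in ice-cold 70% ethanol, then stained 30 min at 37 °C in the dark with propidium iodide (50 μg/mL) plus RNase A (20 μg/mL) in 0.1% Triton X-100. About 10000 events per sample read by flow cytometry; a representative of three independent experiments is shown.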

DU-145 [5] = test: Induction of apoptosis in human DU145 cells after 24 hrs by Annexin V-FITC/propidium iodide staining based flow cytometry; type: functional, cell-based
DU-145 [6] = test: Induction of mitochondrial membrane potential loss in human DU145 cells at 1.25 uM after 24 hrs by flow cytometry (reference value: 5.39%); type: functional
DU-145 [7] = test: Induction of apoptosis in human DU145 cells assessed as late apoptotic cells at 2.5 uM after 24 hrs by Annexin V-FITC/propidium iodide staining based flow cytometry (reference value: 5.4%); type: functional
[8] = Cell cycle arrest in human DU145 cells assessed as accumulation at sub G1 phase at 5 uM after 24 hrs by propidium iodide staining-based flow cytometry (reference value: 0.65%); type: functional; details: DU-145; in short: as §1
[9] = Cell cycle arrest in human DU145 cells assessed as accumulation at G0/G1 phase at 5 uM after 24 hrs by propidium iodide staining-based flow cytometry (reference value: 62.81%); type: functional; details: DU-145; in short: as §1
DU-145 [10] = test: Induction of apoptosis in human DU145 cells assessed as viable cells at 5 uM after 24 hrs by Annexin V-FITC/propidium iodide staining based flow cytometry (reference value: 90.32%); type: functional; details: DU-145, 24 h, read-out: Activity
[11] = Cell cycle arrest in human DU145 cells assessed as accumulation at G2/M phase after 24 hrs by propidium iodide staining-based flow cytometry; type: functional; details: DU-145; in short: as §1
DU-145 [12] = test: Induction of apoptosis in human DU145 cells assessed as necrotic cells at 5 uM after 24 hrs by Annexin V-FITC/propidium iodide staining based flow cytometry (reference value: 2.14%); type: functional
DU-145 [13] = test: Induction of apoptosis in human DU145 cells assessed as increase in cleaved PARP level after 48 hrs by Western blot analysis; type: functional, cell-based
[14] = Cytotoxicity against human BT549 cells assessed as cell growth inhibition after 48 hrs by MTT assay; type: functional, cell-based; details: BT-549, 48 h
In short: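 Cell lines (NCCS) grown in DMEM or RPMI with 10% FBS and antibiotic-antimycotic at 37 °C, 5% CO2, 90% humidity. Cells seeded at 3-5×10^3 per well, treated 48 h with serial dilutions in medium beside vehicle control. Medium replaced with MTT (0.5 mg/mL) for 4 h, absorbance read at 570 nm. IC50 taken from concentration-response curves; sunitinib served as reference.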

DU-145 [15] = test: Induction of apoptosis in human DU145 cells assessed as late apoptotic cells at 5 uM after 24 hrs by Annexin V-FITC/propidium iodide staining based flow cytometry (reference value: 5.4%); type: functional
DU-145 [16] = test: Induction of apoptosis in human DU145 cells assessed as increase in intracellular reactive oxygen species at 2.5 to 5 uM after 24 hrs in presence of N-acetyl cysteine by DCFDA dye based spectrofluorometer; type: functional, cell-based
DU-145 [17] = test: Induction of morphological changes in human DU145 cells assessed as membrane blebbing at 1.25 to 5 uM after 48 hrs by acridine orange/ethidium bromide-dual staining based fluorescence microscopic method; type: functional, cell-based
In short: (§2)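 DU145 plated at 1×10^6 cells/mL, treated at several concentrations and kept 48 h at 37 °C in 5% CO2. Equal volumes of acridine orange and ethidium bromide (10 μg/mL) added, and cells imaged within 10 min by fluorescence microscopy (excitation 488 nm, emission 550 nm) at 200x.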

DU-145 [18] = test: Induction of apoptosis in human DU145 cells assessed as decrease in Bcl2 level after 48 hrs by Western blot analysis; type: functional, cell-based
DU-145 [19] = test: Induction of apoptosis in human DU145 cells assessed as early apoptotic cells at 5 uM after 24 hrs by Annexin V-FITC/propidium iodide staining based flow cytometry (reference value: 2.14%; type: functional
[20] = Cell cycle arrest in human DU145 cells assessed as accumulation at G2/M phase at 5 uM after 24 hrs by propidium iodide staining-based flow cytometry (reference value: 29.66%); type: functional; details: DU-145; in short: as §1
DU-145 [21] = test: Induction of apoptosis in human DU145 cells assessed as condensation of nucleus at 2.5 to 5 uM after 48 hrs by DAPI staining based fluorescence microscopic method; type: functional, cell-based
In short: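 DU145 treated for 48 h, PBS-washed, permeabilized with 0.1% Tween 20 for 10 min and stained with 1 μM DAPI. Nuclear morphology of control and treated cells viewed by fluorescence microscopy (excitation 359 nm, emission 461 nm) at 200x.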

[22] = Cell cycle arrest in human DU145 cells assessed as accumulation at G2/M phase at 2.5 uM after 24 hrs by propidium iodide staining-based flow cytometry (reference value: 29.66%); type: functional; details: DU-145; in short: as §1
DU-145 [23] = test: Induction of mitochondrial membrane potential loss in human DU145 cells at 2.5 uM after 24 hrs by flow cytometry (reference value: 5.39%); type: functional
DU-145 [24] = test: Induction of apoptosis in human DU145 cells assessed as increase in necrotic cells after 24 hrs by Annexin V-FITC/propidium iodide staining based flow cytometry; type: functional, cell-based
[25] = Cytotoxicity against human RWPE1 cells assessed as cell growth inhibition after 48 hrs by MTT assay; type: toxicity, cell-based, RWPE-1
DU-145 [26] = test: Induction of apoptosis in human DU145 cells assessed as early apoptotic cells at 2.5 uM after 24 hrs by Annexin V-FITC/propidium iodide staining based flow cytometry (reference value: 2.14%); type: functional
DU-145 [27] = test: Induction of morphological changes in human DU145 cells assessed as apoptotic body formation at 1.25 to 5 uM after 48 hrs by acridine orange/ethidium bromide-dual staining based fluorescence microscopic method; type: functional, cell-based; in short: as §2
DU-145 [28] = test: Induction of apoptosis in human DU145 cells assessed as late apoptotic cells at 1.25 uM after 24 hrs by Annexin V-FITC/propidium iodide staining based flow cytometry (reference value: 5.4%); type: functional
[29] = Cell cycle arrest in human DU145 cells assessed as accumulation at S phase at 2.5 uM after 24 hrs by propidium iodide staining-based flow cytometry (reference value: 10.3%); type: functional; details: DU-145; in short: as §1
DU-145 [30] = test: Induction of mitochondrial membrane potential loss in human DU145 cells after 24 hrs by flow cytometry; type: functional, cell-based
[31] = Cell cycle arrest in human DU145 cells assessed as accumulation at S phase at 5 uM after 24 hrs by propidium iodide staining-based flow cytometry (reference value: 10.3%); type: functional; details: DU-145; in short: as §1

For `O=C1Nc2ccc(C(c3ccccc3)c3ccccc3)cc2/C1=C/c1cccc(OCc2cn(Cc3ccccc3)nn2)c1`, the Activity (DU-145 [1]) was “Dose-dependent effect”, the Activity (DU-145 [2]) was 1.82% and the viability at 2.5 µM (DU-145 [3]) was 64.5%. For the same compound, the Activity [4] was 14.8%, the Activity (DU-145 [5]) was “Dose-dependent effect” and the Activity (DU-145 [6]) was 64.28%. It also gave an Activity (DU-145 [7]) of 13%, an Activity [8] of 18.3% and an Activity [9] of 10.1%. The viability at 5 µM (DU-145 [10]) was 45.9%, the Activity [11] was “Dose-dependent effect” and the Activity (DU-145 [12]) was 15.46%. The Activity (DU-145 [13]) was “Active”, the IC50 [14] was 15.8 µM and the Activity (DU-145 [15]) was 25%. For the same compound, the Activity (DU-145 [16]) was “Active”, the Activity (DU-145 [17]) was “Active” and the Activity (DU-145 [18]) was “Active”. For the same compound, the Activity (DU-145 [19]) was 13.64%, the Activity [20] was 48% and the Activity (DU-145 [21]) was “Active”. The Activity [22] was 43.7%, the Activity (DU-145 [23]) was 85.24% and the Activity (DU-145 [24]) was “Dose-dependent effect”. The IC50 at 48 h [25] was 21.4 µM, the Activity (DU-145 [26]) was 18.05% and the Activity (DU-145 [27]) was “Active”. The Activity (DU-145 [28]) was 9.11%, the Activity [29] was 12.7% and the Activity (DU-145 [30]) was “Dose-dependent effect”. It also gave an Activity [31] of 22.5%.
